ChEMBL document CHEMBL1155347, “Synthesis and antimicrobial activities of novel quinoline derivatives carrying 1,2,4-triazole moiety” (2009)
In brackets after ≈: the same amount, converted by molar mass.

What was measured:
Assay type in all cases: functional
Aspergillus flavus [1] = assay: Antifungal activity against Aspergillus flavus NCIM 524 by serial plate dilution method
Pseudomonas aeruginosa [2] = assay: Antibacterial activity against Pseudomonas aeruginosa ATCC 27853 at MIC after 3 to 4 days by agar well diffusion method
Pseudomonas aeruginosa [3] = assay: Antibacterial activity against Pseudomonas aeruginosa ATCC 27853 after 16 to 18 hrs by serial plate dilution method
Procedure, shortened: (§1)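 Drug serially diluted in Mueller–Hinton broth in tubes, adjusted to pH 5.0 with phosphate buffer. Inoculated with standardized bacterial suspension and incubated 16–18 h at 37 °C. MIC taken as lowest concentration with no visible growth.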

[4] = tested on: Trichophyton mentagrophytes; assay: Antifungal activity against recultured Trichophyton mentagrophytes at MIC after 3 to 4 days by agar well diffusion method
Procedure, shortened: (§2)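 Sabouraud agar (peptone, D-glucose, agar; pH 5.7) seeded with spore suspension made by transferring a loopful of fungus to 3 mL normal saline. Excess decanted, plates dried 1 h at 37 °C. Compounds in DMSO at MIC added to punched wells; DMSO control. Triplicate plates kept 3–4 days at 37 °C.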

Talaromyces marneffei [5] = assay: Antifungal activity against recultured Penicillium marneffei at MIC after 3 to 4 days by agar well diffusion method; procedure, shortened: as §2
Talaromyces marneffei [6] = assay: Antifungal activity against recultured Penicillium marneffei by serial plate dilution method
[7] = tested on: Trichophyton mentagrophytes; assay: Antifungal activity against recultured Trichophyton mentagrophytes by serial plate dilution method
Staphylococcus aureus [8] = assay: Antibacterial activity against Staphylococcus aureus ATCC 25923 after 16 to 18 hrs by serial plate dilution method; procedure, shortened: as §1
Aspergillus fumigatus [9] = assay: Antifungal activity against Aspergillus fumigatus NCIM 902 by serial plate dilution method
Klebsiella pneumoniae [10] = assay: Antibacterial activity against recultured Klebsiella pneumoniae after 16 to 18 hrs by serial plate dilution method; procedure, shortened: as §1
Escherichia coli [11] = assay: Antibacterial activity against Escherichia coli ATCC 25922 after 16 to 18 hrs by serial plate dilution method; procedure, shortened: as §1
Escherichia coli [12] = assay: Antibacterial activity against Escherichia coli ATCC 25922 at MIC after 3 to 4 days by agar well diffusion method
Staphylococcus aureus [13] = assay: Antibacterial activity against Staphylococcus aureus ATCC 25923 at MIC after 3 to 4 days by agar well diffusion method
Klebsiella pneumoniae [14] = assay: Antibacterial activity against recultured Klebsiella pneumoniae at MIC after 3 to 4 days by agar well diffusion method
Aspergillus flavus [15] = assay: Antifungal activity against Aspergillus flavus NCIM 524 at MIC after 3 to 4 days by agar well diffusion method; procedure, shortened: as §2
Aspergillus fumigatus [16] = assay: Antifungal activity against Aspergillus fumigatus NCIM 902 at MIC after 3 to 4 days by agar well diffusion method; procedure, shortened: as §2

Row | MIC (Aspergillus flavus [1]) | MIC (Pseudomonas aeruginosa [3]) | MIC (Talaromyces marneffei [6]) | MIC [7] | MIC (Staphylococcus aureus [8]) | MIC (Aspergillus fumigatus [9]) | MIC (Klebsiella pneumoniae [10]) | MIC (Escherichia coli [11]) | Structure (SMILES) | inhibition zone (IZ) (Pseudomonas aeruginosa [2]) | inhibition zone (IZ) [4] | inhibition zone (IZ) (Talaromyces marneffei [5]) | inhibition zone (IZ) (Escherichia coli [12]) | inhibition zone (IZ) (Staphylococcus aureus [13]) | inhibition zone (IZ) (Klebsiella pneumoniae [14]) | inhibition zone (IZ) (Aspergillus flavus [15]) | inhibition zone (IZ) (Aspergillus fumigatus [16])
1 | 6.25 µg/mL (≈ 14.6 µM) | 6.25 µg/mL (≈ 14.6 µM) | 6.25 µg/mL (≈ 14.6 µM) | 6.25 µg/mL (≈ 14.6 µM) | 6.25 µg/mL (≈ 14.6 µM) | 6.25 µg/mL (≈ 14.6 µM) | 6.25 µg/mL (≈ 14.6 µM) | 6.25 µg/mL (≈ 14.6 µM) | FC(F)(F)c1cccc2c(NC3CC3)c(-c3nnc(S)n3-c3ccccc3)cnc12 | 16 mm | 20 mm | 16 mm | 20 mm | 16 mm | 16 mm | 16 mm | 16 mm
2 | 6.25 µg/mL (≈ 13.7 µM) | 6.25 µg/mL (≈ 13.7 µM) | 6.25 µg/mL (≈ 13.7 µM) | 6.25 µg/mL (≈ 13.7 µM) | 6.25 µg/mL (≈ 13.7 µM) | 6.25 µg/mL (≈ 13.7 µM) | 6.25 µg/mL (≈ 13.7 µM) | 6.25 µg/mL (≈ 13.7 µM) | FC(F)(F)c1cccc2c(N3CCOCC3)c(-c3nnc(S)n3-c3ccccc3)cnc12 | 16 mm | 20 mm | 16 mm | 20 mm | 16 mm | 16 mm | 16 mm | 16 mm
3 | 6.25 µg/mL (≈ 13.4 µM) | 6.25 µg/mL (≈ 13.4 µM) | 6.25 µg/mL (≈ 13.4 µM) | 6.25 µg/mL (≈ 13.4 µM) | 6.25 µg/mL (≈ 13.4 µM) | 6.25 µg/mL (≈ 13.4 µM) | 6.25 µg/mL (≈ 13.4 µM) | 6.25 µg/mL (≈ 13.4 µM) | COCCn1c(S)nnc1-c1cnc2c(C(F)(F)F)cccc2c1N1CC(C)OC(C)C1 (centres undefined) | 16 mm | 20 mm | 16 mm | 20 mm | 16 mm | 16 mm | 16 mm | 16 mm
4 | 6.25 µg/mL (≈ 14.2 µM) | 6.25 µg/mL (≈ 14.2 µM) | 6.25 µg/mL (≈ 14.2 µM) | 6.25 µg/mL (≈ 14.2 µM) | 6.25 µg/mL (≈ 14.2 µM) | 6.25 µg/mL (≈ 14.2 µM) | 6.25 µg/mL (≈ 14.2 µM) | 6.25 µg/mL (≈ 14.2 µM) | FC(F)(F)c1cccc2c(NC3CC3)c(-c3nnc(S)n3Cc3ccccc3)cnc12 | 16 mm | 20 mm | 16 mm | 20 mm | 16 mm | 16 mm | 16 mm | 16 mm
5 | 6.25 µg/mL (≈ 16.1 µM) | 6.25 µg/mL (≈ 16.1 µM) | 6.25 µg/mL (≈ 16.1 µM) | 6.25 µg/mL (≈ 16.1 µM) | 6.25 µg/mL (≈ 16.1 µM) | 6.25 µg/mL (≈ 16.1 µM) | 6.25 µg/mL (≈ 16.1 µM) | 6.25 µg/mL (≈ 16.1 µM) | Oc1c(-c2nnc(S)n2-c2ccccc2)cnc2c(C(F)(F)F)cccc12 | 16 mm | 20 mm | 16 mm | 20 mm | 16 mm | 16 mm | 16 mm | 16 mm
6 | 6.25 µg/mL (≈ 16.9 µM) | 6.25 µg/mL (≈ 16.9 µM) | 6.25 µg/mL (≈ 16.9 µM) | 6.25 µg/mL (≈ 16.9 µM) | 6.25 µg/mL (≈ 16.9 µM) | 6.25 µg/mL (≈ 16.9 µM) | 6.25 µg/mL (≈ 16.9 µM) | 6.25 µg/mL (≈ 16.9 µM) | COCCn1c(S)nnc1-c1cnc2c(C(F)(F)F)cccc2c1O | 16 mm | 20 mm | 16 mm | 20 mm | 16 mm | 16 mm | 16 mm | 16 mm
7 | 6.25 µg/mL (≈ 15.3 µM) | 6.25 µg/mL (≈ 15.3 µM) | 6.25 µg/mL (≈ 15.3 µM) | 6.25 µg/mL (≈ 15.3 µM) | 6.25 µg/mL (≈ 15.3 µM) | 6.25 µg/mL (≈ 15.3 µM) | 6.25 µg/mL (≈ 15.3 µM) | 6.25 µg/mL (≈ 15.3 µM) | COCCn1c(S)nnc1-c1cnc2c(C(F)(F)F)cccc2c1NC1CC1 | 16 mm | 20 mm | 16 mm | 20 mm | 16 mm | 16 mm | 16 mm | 16 mm
8 | 6.25 µg/mL (≈ 13.8 µM) | 6.25 µg/mL (≈ 13.8 µM) | 6.25 µg/mL (≈ 13.8 µM) | 6.25 µg/mL (≈ 13.8 µM) | 6.25 µg/mL (≈ 13.8 µM) | 6.25 µg/mL (≈ 13.8 µM) | 6.25 µg/mL (≈ 13.8 µM) | 6.25 µg/mL (≈ 13.8 µM) | COCCn1c(S)nnc1-c1cnc2c(C(F)(F)F)cccc2c1NC1CCCCC1 | 16 mm | 20 mm | 16 mm | 20 mm | 16 mm | 16 mm | 16 mm | 16 mm
9 | 6.25 µg/mL (≈ 13.3 µM) | 6.25 µg/mL (≈ 13.3 µM) | 6.25 µg/mL (≈ 13.3 µM) | 6.25 µg/mL (≈ 13.3 µM) | 6.25 µg/mL (≈ 13.3 µM) | 6.25 µg/mL (≈ 13.3 µM) | 6.25 µg/mL (≈ 13.3 µM) | 6.25 µg/mL (≈ 13.3 µM) | CC(C)(C)CCNc1c(-c2nnc(S)n2-c2ccccc2)cnc2c(C(F)(F)F)cccc12 | 16 mm | 20 mm | 16 mm | 20 mm | 16 mm | 16 mm | 16 mm | 16 mm
10 | 6.25 µg/mL (≈ 11.6 µM) | 6.25 µg/mL (≈ 11.6 µM) | 6.25 µg/mL (≈ 11.6 µM) | 6.25 µg/mL (≈ 11.6 µM) | 6.25 µg/mL (≈ 11.6 µM) | 6.25 µg/mL (≈ 11.6 µM) | 6.25 µg/mL (≈ 11.6 µM) | 6.25 µg/mL (≈ 11.6 µM) | FC(F)(F)c1cccc2c(N3CCC(N4CCOCC4)CC3)c(-c3nnc(S)n3-c3ccccc3)cnc12 | 16 mm | 20 mm | 16 mm | 20 mm | 16 mm | 16 mm | 16 mm | 16 mm
11 | 6.25 µg/mL (≈ 13.3 µM) | 6.25 µg/mL (≈ 13.3 µM) | 6.25 µg/mL (≈ 13.3 µM) | 6.25 µg/mL (≈ 13.3 µM) | 6.25 µg/mL (≈ 13.3 µM) | 6.25 µg/mL (≈ 13.3 µM) | 6.25 µg/mL (≈ 13.3 µM) | 6.25 µg/mL (≈ 13.3 µM) | FC(F)(F)c1cccc2c(NC3CCCCC3)c(-c3nnc(S)n3-c3ccccc3)cnc12 | 16 mm | 20 mm | 16 mm | 20 mm | 16 mm | 16 mm | 16 mm | 16 mm
12 | 6.25 µg/mL (≈ 14.2 µM) | 6.25 µg/mL (≈ 14.2 µM) | 6.25 µg/mL (≈ 14.2 µM) | 6.25 µg/mL (≈ 14.2 µM) | 6.25 µg/mL (≈ 14.2 µM) | 6.25 µg/mL (≈ 14.2 µM) | 6.25 µg/mL (≈ 14.2 µM) | 6.25 µg/mL (≈ 14.2 µM) | COCCn1c(S)nnc1-c1cnc2c(C(F)(F)F)cccc2c1N1CCOCC1 | 16 mm | 20 mm | 16 mm | 20 mm | 16 mm | 16 mm | 16 mm | 16 mm
13 | 6.25 µg/mL (≈ 15.4 µM) | 6.25 µg/mL (≈ 15.4 µM) | 6.25 µg/mL (≈ 15.4 µM) | 6.25 µg/mL (≈ 15.4 µM) | 6.25 µg/mL (≈ 15.4 µM) | 6.25 µg/mL (≈ 15.4 µM) | 6.25 µg/mL (≈ 15.4 µM) | 6.25 µg/mL (≈ 15.4 µM) | FC(F)(F)c1cccc2c(Cl)c(-c3nnc(S)n3-c3ccccc3)cnc12 | 16 mm | 20 mm | 16 mm | 20 mm | 16 mm | 16 mm | 16 mm | 16 mm
14 | 6.25 µg/mL (≈ 13.8 µM) | 50 µg/mL (≈ 110 µM) | 6.25 µg/mL (≈ 13.8 µM) | 6.25 µg/mL (≈ 13.8 µM) | 50 µg/mL (≈ 110 µM) | 6.25 µg/mL (≈ 13.8 µM) | 50 µg/mL (≈ 110 µM) | 50 µg/mL (≈ 110 µM) | COCCn1c(S)nnc1-c1cnc2c(C(F)(F)F)cccc2c1NCCC(C)(C)C | <10 mm | 20 mm | 16 mm | <10 mm | <10 mm | <10 mm | 16 mm | 16 mm
